ChEMBL document CHEMBL1138657 (2004)
Values after ≈ are worked out from the molar mass of the structure shown.

Key:
[1] = test system: Candida albicans; assay: Minimum inhibitory concentration to inhibit 90% of the isolates; assay type: functional, Fungi
Method in brief: (§1)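 Broth microdilution per NCCLS document against 20 C. albicans strains. […] MIC is reported in µg/mL as the arithmetic mean ± SD. MIC50 and MIC90 are the MICs at which 50% and 90% of isolates are inhibited. C. parapsilosis ATCC22019 was run as the QC strain.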

[2] = test system: Candida parapsilosis; assay: Antifungal activity to inhibit Candida parapsilosis ATCC 22019; assay type: functional, Fungi; details: Lodderomyces parapsilosis
[3] = test system: Candida albicans; assay: Antifungal activity to cause 99% reduction of surviving cells range is equal to 2-32; assay type: functional, Fungi
[4] = test system: Candida parapsilosis; assay: Minimum inhibitory concentration to inhibit Candida parapsilosis ATCC 22019; assay type: functional, Fungi; details: Lodderomyces parapsilosis; method in brief: as §1
[5] = test system: Candida albicans; assay: Minimum inhibitory concentration to inhibit Candida albicans strain range is equal to 1-8; assay type: functional, Fungi; method in brief: as §1
[6] = test system: Candida albicans; assay: Antifungal activity to cause 99% reduction of surviving cells in 50% isolates; assay type: functional, Fungi
[7] = test system: Candida albicans; assay: Antifungal activity to cause 99% reduction of surviving cells in 90% isolates; assay type: functional, Fungi
[8] = test system: Candida albicans; assay: Minimum inhibitory concentration to inhibit 50% of the isolates; assay type: functional, Fungi; method in brief: as §1
[9] = test system: K562; assay: Cytotoxicity to reduce chronic myeloid leukemia K 562 cells; assay type: functional; details: Homo sapiens
Method in brief: (§2)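 CC50 is the concentration in µM that reduces viability of human histiocytic lymphoma U937 or chronic myeloid leukemia K562 cells by 50%.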

[10] = test system: U-937; assay: Cytotoxicity to reduce human histolytic lymphoma U937 cells; assay type: functional; method in brief: as §2
[11] = test system: Candida albicans; assay: Antifungal activity to cause 99% reduction of surviving cells range is equal to 4-16; assay type: functional, Fungi
[12] = test system: Candida albicans; assay: Antifungal activity to cause 99% reduction of surviving cells range is equal to 32-128; assay type: functional, Fungi
[13] = test system: Candida albicans; assay: Minimum inhibitory concentration to inhibit Candida albicans strain range is equal to 16-128; assay type: functional, Fungi; method in brief: as §1
[14] = test system: Candida albicans; assay: Minimum inhibitory concentration to inhibit Candida Albicans strain range is equal to 4-64; assay type: functional, Fungi; method in brief: as §1
[15] = test system: Candida albicans; assay: Minimum inhibitory concentration to inhibit 50% of the isolates
[16] = test system: Candida albicans; assay: Antifungal activity to cause 99% reduction of surviving cells range is equal to 1-8; assay type: functional, Fungi
[17] = test system: Candida albicans; assay: Minimum inhibitory concentration to inhibit Candida albicans strain range is equal to 0.5-4; assay type: functional, Fungi; method in brief: as §1
[18] = test system: Candida albicans; assay: Antifungal activity to cause 99% reduction of surviving cells range is equal to 2-16; assay type: functional, Fungi
[19] = test system: Candida albicans; assay: Minimum inhibitory concentration to inhibit Candida albicans strain range is equal to 1-4; assay type: functional, Fungi; method in brief: as §1
[20] = test system: Candida albicans; assay: Antifungal activity to cause 99% reduction of surviving cells range is equal to 8-16; assay type: functional, Fungi
[21] = test system: Candida albicans; assay: Antifungal activity to cause 99% reduction of surviving cells range is equal to 16-128; assay type: functional, Fungi
[22] = test system: Candida albicans; assay: Minimum inhibitory concentration to inhibit Candida albicans strain range is equal to 8-64; assay type: functional, Fungi; method in brief: as §1
[23] = test system: Candida albicans; assay: Antifungal activity to cause 99% reduction of surviving cells range is equal to 8-32; assay type: functional, Fungi
[24] = test system: Candida albicans; assay: Minimum inhibitory concentration to inhibit Candida albicans strain range is equal to 2-8; assay type: functional, Fungi; method in brief: as §1
[25] = test system: Candida albicans; assay: Antifungal activity to cause 99% reduction of surviving cells; assay type: functional, Fungi
[26] = test system: Candida albicans; assay: Minimum inhibitory concentration to inhibit Candida albicans strain range is equal to 0.125-64; assay type: functional, Fungi
[27] = test system: Candida albicans; assay: Antifungal activity to cause 99% reduction of surviving cells range is equal to 64-128; assay type: functional, Fungi
[28] = test system: Candida albicans; assay: Minimum inhibitory concentration to inhibit Candida albicans strain range is equal to 32-128; assay type: functional, Fungi
[29] = test system: Candida albicans; assay: Minimum inhibitory concentration to inhibit Candida albicans strain range is equal to 2-16; assay type: functional, Fungi
[30] = test system: Candida albicans; assay: Antifungal activity to cause 99% reduction of surviving cells range is equal to 4-32; assay type: functional, Fungi

SMILES | MIC90 [1] [µg/mL] | MFC [2] [µg/mL] | MIC [4] [µg/mL] | MFC50 [6] [µg/mL] | MFC90 [7] [µg/mL] | MIC50 [8] [µg/mL] | CC50 [9] [µM] | CC50 [10] [µM] | also measured
Clc1ccc(OC(CCn2ccnc2)c2ccccc2)cc1 (stereo unspecified) | 4 (≈ 12.8 µM) | 32 (≈ 102 µM) | 4 (≈ 12.8 µM) | 4 (≈ 12.8 µM) | 16 (≈ 51.2 µM) | 2 (≈ 6.39 µM) | 221 | 84.9 | MFC [3]: < 32 µg/mL; MIC [5]: < 8 µg/mL
Clc1ccc(OC(CCn2ccnc2)c2ccccc2)c(Cl)c1 (stereo unspecified) | 8 (≈ 23 µM) | 8 (≈ 23 µM) | 2 (≈ 5.76 µM) | 8 (≈ 23 µM) | 8 (≈ 23 µM) | 4 (≈ 11.5 µM) | 96.7 | 56.5 | MFC [11]: < 16 µg/mL; MIC [5]: < 8 µg/mL
FC(F)(F)c1ccc(OC(CCn2ccnc2)c2ccccc2)cc1 (stereo unspecified) | 128 (≈ 370 µM) | 16 (≈ 46.2 µM) | 4 (≈ 11.5 µM) | 64 (≈ 185 µM) | 128 (≈ 370 µM) | 64 (≈ 185 µM) | 71 | 86 | MFC [12]: < 128 µg/mL; MIC [13]: < 128 µg/mL
Fc1ccc(OC(CCn2ccnc2)c2ccccc2)c(F)c1 (stereo unspecified) | 64 (≈ 204 µM) | 32 (≈ 102 µM) | 8 (≈ 25.5 µM) | 64 (≈ 204 µM) | 128 (≈ 407 µM) |  | 298 | 219 | MFC [12]: < 128 µg/mL; MIC [14]: < 64 µg/mL; MIC50 [15]: 32 µg/mL (≈ 102 µM)
Clc1ccc(C(CCn2ccnc2)Oc2ccc(Cl)cc2Cl)cc1 (stereo unspecified) | 4 (≈ 10.5 µM) | 8 (≈ 21 µM) | 0.5 (≈ 1.31 µM) | 4 (≈ 10.5 µM) | 4 (≈ 10.5 µM) | 2 (≈ 5.24 µM) | 54 | 61 | MFC [16]: < 8 µg/mL; MIC [17]: < 4 µg/mL
Fc1ccc(C(CCn2ccnc2)Oc2ccc(Cl)cc2Cl)cc1 (stereo unspecified) | 4 (≈ 11 µM) | 4 (≈ 11 µM) | 0.5 (≈ 1.37 µM) | 8 (≈ 21.9 µM) | 8 (≈ 21.9 µM) | 2 (≈ 5.48 µM) | 33.5 | 43.3 | MFC [18]: < 16 µg/mL; MIC [17]: < 4 µg/mL
Cc1ccc(C(CCn2ccnc2)Oc2ccc(Cl)cc2Cl)cc1 (stereo unspecified) | 8 (≈ 22.1 µM) | 4 (≈ 11.1 µM) | 1 (≈ 2.77 µM) | 4 (≈ 11.1 µM) | 16 (≈ 44.3 µM) | 2 (≈ 5.54 µM) | 31.4 | 40 | MFC [18]: < 16 µg/mL; MIC [19]: < 4 µg/mL
Cc1ccc(OC(CCn2ccnc2)c2ccccc2)cc1 (stereo unspecified) | 16 (≈ 54.7 µM) | 16 (≈ 54.7 µM) | 2 (≈ 6.84 µM) | 16 (≈ 54.7 µM) | 16 (≈ 54.7 µM) | 8 (≈ 27.4 µM) | 95.9 | 141 | MFC [20]: < 16 µg/mL; MIC [13]: 16 µg/mL (≈ 54.7 µM)
O=[N+]([O-])c1ccc(OC(CCn2ccnc2)c2ccccc2)cc1 (stereo unspecified) | 32 (≈ 99 µM) | 32 (≈ 99 µM) |  | 32 (≈ 99 µM) | >128 | 32 (≈ 99 µM) | 102 | 97.2 | MIC [2]: 4 µg/mL (≈ 12.4 µM); MFC [21]: < 128 µg/mL; MIC [22]: < 64 µg/mL
Clc1ccc(COC(Cn2ccnc2)c2ccc(Cl)cc2Cl)cc1 (stereo unspecified) [ECONAZOLE] | 8 (≈ 21 µM) | 2 (≈ 5.24 µM) | 2 (≈ 5.24 µM) | 16 (≈ 41.9 µM) | 32 (≈ 83.8 µM) | 4 (≈ 10.5 µM) | 54.7 | 60 | MFC [23]: < 32 µg/mL; MIC [24]: < 8 µg/mL
OC(Cn1cncn1)(Cn1cncn1)c1ccc(F)cc1F [FLUCONAZOLE] | 64 (≈ 209 µM) | 8 (≈ 26.1 µM) | 0.5 (≈ 1.63 µM) |  |  | 2 (≈ 6.53 µM) | 385 | 316 | MFC [25]: > 64 µg/mL; MIC [26]: < 64 µg/mL
CNCCC(Oc1ccc(C(F)(F)F)cc1)c1ccccc1 (stereo unspecified) [FLUOXETINE] | 128 (≈ 414 µM) | 64 (≈ 207 µM) | 8 (≈ 25.9 µM) |  |  | 64 (≈ 207 µM) | 25 | 33.3 | MFC [27]: < 128 µg/mL; MIC [28]: < 128 µg/mL
CC(=O)N1CCN(c2ccc(OC[C@H]3CO[C@](Cn4ccnc4)(c4ccc(Cl)cc4Cl)O3)cc2)CC1 [KETOCONAZOLE] | 8 (≈ 15.1 µM) | 0.5 (≈ 0.941 µM) | 0.06 (≈ 0.113 µM) | 16 (≈ 30.1 µM) | 32 (≈ 60.2 µM) | 4 (≈ 7.53 µM) | 61.7 | 70 | MFC [23]: < 32 µg/mL; MIC [29]: < 16 µg/mL
Clc1ccc(COC(Cn2ccnc2)c2ccc(Cl)cc2Cl)c(Cl)c1 (stereo unspecified) [MICONAZOLE] | 4 (≈ 9.61 µM) | 0.5 (≈ 1.2 µM) | 1 (≈ 2.4 µM) | 8 (≈ 19.2 µM) | 16 (≈ 38.4 µM) | 4 (≈ 9.61 µM) | 39.3 | 40 | MFC [30]: < 32 µg/mL; MIC [5]: < 8 µg/mL
